IC50 data for 13 compounds are collected here from ChEMBL document CHEMBL1123327, “Ribose as the preferential target for the oxidized form of elliptinium acetate in ribonucleos(t)ides. Biological activities of the resulting adducts” (1986).

A value given as a limit tells only on which side of the number the result lay.

This assay has as its system L1210. In words: Cytotoxicity was determined in vitro in murine leukemia L1210 Cells. It counts as functional. Conditions: Mus musculus, read-out: ID50 (the source's name). Put shortly: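 Growth inhibition of murine leukemia L1210 cells cultured in vitro. Cells were exposed to the adducts for 48 h and then counted. ID50 is the drug concentration that cuts cell number by 50% relative to untreated control.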

Turning to `Cc1c2cc[n+](C)cc2c(C)c2c3c([nH]c12)C=CC(=O)[C@@]31O[C@@H]2[C@H](O1)[C@@H](CO)O[C@H]2n1cnc2c(O)nc(N)nc21`, the IC50 is 800 nM.
Regarding `Cc1c2cc[n+](C)cc2c(C)c2c3c([nH]c12)C=CC(=O)[C@@]31O[C@@H]2[C@H](O1)[C@@H](CO)O[C@H]2n1ccc(=O)[nH]c1=O`, the IC50 was > 3000 nM.
For `Cc1c2cc[n+](C)cc2c(C)c2c3c([nH]c12)C=CC(=O)[C@@]31O[C@@H]2[C@H](O1)[C@@H](COP(=O)(O)O)O[C@H]2n1cnc2c(O)nc(N)nc21` the value was > 1000 nM.
For `Cc1c2cc[n+](C)cc2c(C)c2c3c([nH]c12)C=CC(=O)[C@@]31O[C@@H]2[C@H](O1)[C@@H](COP(=O)(O)O)O[C@H]2n1cnc2c(N)ncnc21` the value was > 800 nM; for `Cc1c2cc[n+](C)cc2c(C)c2c3c([nH]c12)C=CC(=O)[C@@]31O[C@@H]2[C@H](O1)[C@@H](CO)O[C@H]2n1cnc2c(N)ncnc21`, 800 nM; for `Cc1c2cc[n+](C)cc2c(C)c2c3c([nH]c12)C=CC(=O)[C@@]31O[C@@H]2[C@H](O1)[C@@H](COP(=O)(O)O)O[C@H]2n1ccc(=O)[nH]c1=O`, 1100 nM.
Regarding `Cc1c2cc[n+](C)cc2c(C)c2c3c([nH]c12)C=CC(=O)[C@@]31O[C@@H]2[C@H](O1)[C@@H](CO)O[C@H]2n1ncc(=O)[nH]c1=O`, the IC50 is > 3000 nM.
Turning to `Cc1c2cc[n+](C)cc2c(C)c2c3c([nH]c12)C=CC(=O)[C@@]31O[C@@H]2[C@H](O1)[C@@H](CO)O[C@H]2n1ccc(N)nc1=O`, the IC50 turned out to be 3000 nM.
Regarding `Cc1c2cc[n+](C)cc2c(C)c2c3c([nH]c12)C=CC(=O)[C@@]31O[C@@H]2[C@H](O1)[C@@H](COP(=O)(O)O)O[C@H]2n1ccc(N)nc1=O`, the IC50 came to 12800 nM.
With `O=c1cnn([C@@H]2O[C@H](CO)[C@@H](O)[C@H]2O)c(=O)[nH]1` [6-AZAURIDINE] the figure was 570 nM; with `Cc1c2cc[n+](C)cc2c(C)c2c1[nH]c1ccc(O)cc12` [ELLIPTINIUM ACETATE], 120 nM; with `Nc1nc2[nH]cnc2c(=S)[nH]1` [THIOGUANINE], 70 nM.
With `Nc1nc(=S)c2ncn([C@@H]3O[C@H](CO)[C@@H](O)[C@H]3O)c2[nH]1` [THIOGUANOSINE] the figure was 100 nM.
